Measured values published in article PMC6690763 (Bioorganic & medicinal chemistry letters, 2019).

Tests used:
[1] = plasma stability, mouse; format: in vitro ADME
[2] = plasma stability, human; format: in vitro ADME
[3] = solubility on formulation; format: physicochemical; conditions: for solubility when formulated: 10% DMSO/ 10% solutol/ 80% PBS formulation mixture; for water solubility (ease of formulation): PEG moiety instead of methoxy in the B ring
[4] = tested on: latent EBV in MutuI cells; test: EBV lytic reactivation, MutuI cell based assay; set-up: species or system Epstein-Barr virus; conditions: for potency in EBV reactivation relative to 12: analogs of 12
[5] = tested on: latent EBV in SNU719 gastric carcinoma tumors; test: SNU719 gastric carcinoma xenograft, BZLF1 immunoblot of tumors; format: in vivo; conditions: NSG mice, 30 mg/kg i.p. once per day, 4 days
Procedure, shortened: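 SNU719 gastric carcinoma cells (1×10^7) injected subcutaneously into left and right flanks of NSG mice (both sexes, 8-10 weeks old). From 28 days post-injection, test compound given i.p. at 30 mg/kg once daily; controls were vehicle (5% DMSO/5% Solutol) and PBS. Tumors collected after 4 days of treatment and homogenized. Immunoblot for lytic BZLF1 (Z), with β-actin as loading control.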

[6] = tested on: latent EBV; test: cell based reactivation, Western blot analysis; set-up: species or system Epstein-Barr virus; conditions: compared with methoxy substituted counterparts; data not shown
[7] = tested on: EBV-positive cells; conditions: combination with Ganciclovir; cited from earlier work
[8] = liver microsomal stability, mouse; format: in vitro ADME; conditions: microsomes
[9] = liver microsomal stability, human; format: in vitro ADME; conditions: microsomes
[10] = tested on: latent EBV in MutuI cells; conditions: typical; cited from earlier work

COc1ccc(C2c3[nH]c4ccc(Cl)cc4c3CCN2C(=O)c2cccc(OC)c2)cc1 (stereo not drawn) [Compound 12]
Plasma Stability Mouse [1]: >6 h | Plasma Stability Human [2]: >6 h

COc1ccc(C2c3[nH]c4ccc(Cl)cc4c3CCN2C(=O)c2cccc(CN3CCOCC3)c2)cc1 (stereo not drawn) [Compound 18]
solubility when formulated [3]: more soluble | potency in EBV reactivation relative to 12 [4]: maintained potency

O=C(c1cccc(CN2CCOCC2)c1)N1CCc2c([nH]c3ccc(Cl)cc23)C1c1ccc(Cl)cc1 (stereo not drawn) [Compound 19]
solubility when formulated [3]: more soluble | potency in EBV reactivation relative to 12 [4]: maintained potency

COc1cccc(C(=O)N2CCc3c([nH]c4ccc(Cl)cc34)C2c2ccc(O)cc2)c1 (stereo not drawn) [Compound 20]
solubility when formulated [3]: more soluble | EBV reactivation in tumors (presence of lytic protein BZLF1) [5]: modestly reactivates EBV | potency in EBV reactivation relative to 12 [4]: maintained potency

COCCOCCOCCOc1ccc(C2c3[nH]c4ccc(Cl)cc4c3CCN2C(=O)Nc2ccccc2C(=O)OC)cc1 (stereo not drawn) [Compound 21]
water solubility (ease of formulation) [3]: significantly improved water solubility | activity by Western blot analysis [6]: comparable activity to their methoxy substituted counterparts

COCCOCCOCCOc1ccc(C2c3[nH]c4ccc(Cl)cc4c3CCN2C(=O)Nc2ccccc2Cl)cc1 (stereo not drawn) [Compound 22]
water solubility (ease of formulation) [3]: significantly improved water solubility | activity by Western blot analysis [6]: comparable activity to their methoxy substituted counterparts

COC(=O)c1ccccc1NC(=O)N1CCc2c([nH]c3ccc(Cl)cc23)C1c1ccc(OC)cc1 (stereo not drawn) [Compound C60]
synergy with GCV in killing EBV-positive cells [7]: functions synergistically with Ganciclovir (GCV) to selectively kill EBV-positive cells | Liver Microsomal Stability Mouse CLint [8]: < 0.5 | EC50 ([4]; human gammaherpesvirus 4, MUTU-I, read-out: potency in cells): 150 to 200 nM | Liver Microsomal Stability Human CLint [9]: 0.93 | Plasma Stability Mouse [1]: >6 h | Plasma Stability Human [2]: >6 h

CCCC(=O)[O-].[Na+] [NaB, sodium butyrate]
concentration required to trigger the latent to lytic switch [10]: millimolar concentrations

CCCCCCCCCCCCCC(=O)O[C@@H]1[C@@H](C)[C@@]2(O)[C@@H](C=C(CO)C[C@]3(O)C(=O)C(C)=C[C@@H]23)[C@@H]2C(C)(C)[C@]12OC(C)=O [TPA, 12-O-tetradecanoylphorbol-13-acetate]
concentration required to trigger the latent to lytic switch [10]: millimolar concentrations
